# Assay results pooled from the literature.
# Compare with care: the assays were run in different laboratories.
# CDK9: Cyclin-dependent kinase 9 (CDK9, Homo sapiens, UniProt P50750)
# CDK1: Cyclin-dependent kinase 1 (CDK1, Homo sapiens, UniProt P06493)
# DPP4: Dipeptidyl peptidase 4 (DPP4, Homo sapiens, UniProt P27487)
SMILES,target,effect on,mode,method,tested at,measurement,result
COc1cc(-c2cncc3c2CN(C)Cc2cc(N4CCNCC4)ccc2-3)cc(OC)c1OC,"Cyclin-dependent kinase 9, with cyclin T1 (CDK9, Homo sapiens, UniProt P50750)",enzyme activity,inhibitor,,1 µM,remaining activity,100%
CC(=O)c1c(C)c2cnc(Nc3ccc(N4CCNCC4)cn3)nc2n(C2CCCC2)c1=O,CDK9,enzyme activity,inhibitor,ADP detection,1 µM,activity vs control,106%
CN(C)c1ncnc2c1ncn2[C@@H]1O[C@H](CCl)[C@@H](NC(=O)[C@H](CSC(c2ccccc2)c2ccccc2)NC(=O)OC(C)(C)C)[C@H]1O,"Aminopeptidase N (ANPEP, Homo sapiens, UniProt P15144)",enzyme activity,inhibitor,fluorescence,10 µM,inhibition,4.6%
CCO[C@@H](Cc1ccc(OCCc2ccc(OS(C)(=O)=O)cc2)cc1)C(=O)O,CDK1,enzyme activity,inhibitor,ADP detection,100 µM,inhibition,96.9%
CNc1ncc2c(/C=C/C(=O)N3CCC(OC)CC3)nn(Cc3cccc(C(F)(F)F)c3)c2n1,"Cyclin-dependent kinase 1, with cyclin A2 (CDK1, Homo sapiens, UniProt P06493)",enzyme activity,inhibitor,radiometric,1 µM,remaining activity,86%
Cc1cc([C@@H](C)Nc2ccccc2C(=O)O)c2nc(N3CCC(F)(F)CC3)c(C#N)c(=O)n2c1,"RAC-alpha serine/threonine-protein kinase (AKT1, Homo sapiens, UniProt P31749)",binding,,competition with immobilised ligand,1 µM,remaining binding,100%
Cn1c(=O)cc(N2CCC(N)CC2)n(Cc2nc3ccccc3c(=O)n2-c2ccc(F)cc2)c1=O,DPP4,enzyme activity,inhibitor,,20 µM,inhibition,19.9%
O=C1NC(=NCc2cccs2)S/C1=C\c1ccc2ncccc2c1,CDK1,enzyme activity,inhibitor,ADP detection,10 µM,inhibition,100%
Cn1c(=O)cc(N2CCC(N)CC2)n(Cc2nc3ccc(Br)cc3c(=O)n2-c2ccc(F)cc2)c1=O,DPP4,enzyme activity,inhibitor,,20 µM,inhibition,27.3%
Cc1cc2cc(Oc3ccnc(Nc4cccc(CS(=O)(=O)NCCN(C)C)c4)n3)ccc2[nH]1,CDK1,enzyme activity,inhibitor,ADP detection,10 µM,inhibition,51.5%
Cn1c(=O)cc(N2CCC(N)CC2)n(Cc2nc3ccccc3c(=O)n2-c2ccc(F)c(Cl)c2)c1=O,DPP4,enzyme activity,inhibitor,,20 µM,inhibition,32.5%
C=CC(=O)N1CCC(COCC(=O)N2CCN(c3nc(-c4cnc(N)nc4C(F)F)nc(N4CCOC[C@@H]4C)n3)CC2)CC1,CDK9,binding,,competition with immobilised ligand,1 µM,remaining binding,100%
COc1ccc(S(=O)(=O)N(CC(=O)NO)CC(C)C)cc1,"Stromelysin-2 (Homo sapiens, UniProt P09238)",enzyme activity,inhibitor,,0.5 µM,inhibition,47.4%
